Results: article PMC6014630 (Tuberculosis (Edinburgh, Scotland), 2018)

Experiments:
[1] = test system: human neutrophils, monocytes and lymphocytes; assay type: cell-based
[2] = test system: lung cell populations of TDM-challenged C57BL/6 mice; experiment: In vivo cellular specificity of cFLFLFK-PEG12-Cy3 in TDM-challenged mouse lung; conditions: 50 µg i.v., 4 h circulation, 5 days after TDM; flow cytometry, n=3
Method in brief: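 Female C57BL/6 mice (8 weeks, 18–20 g) received 100 µg TDM i.v. Five days later they got 50 µg Cy3-labelled test compound i.v. (n=3) or PBS (n=2). Lungs were digested 4 h later, and cells (2×10^6/mL in HBSS+) were live/dead stained 30 min on ice. They were blocked 30 min (40% mouse serum), plated at 1×10^6/well and mAb-stained. Flow cytometry acquired 100,000 live events. Gated populations were CD11b+Ly6G+, CD3+, CD11c+CD11b-, CD11b+CD11c+, CD11b+CD11c- and marker-negative. Each population's share of total Cy3 signal was pooled across mice.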

C57BL/6 mouse lung = experiment: TDM-induced lung granulomatous inflammation in mice; assay type: in vivo
Method in brief: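 TDM was given via tail vein as an oil-in-water emulsion (100 µL, 100 µg), or vehicle alone. Day-5 lungs were H&E-stained for light microscopy (histology mice 6 weeks old). Flow cytometry used five TDM-treated mice (female, 8 weeks) with live/dead staining and mAb gating: CD11b+Ly6G+ neutrophils, CD3+ lymphocytes, CD11c+CD11b- alveolar macrophages, CD11b+CD11c+ macrophages/dendritic cells, CD11b+CD11c- monocytes/immature macrophages. Values are percentages of all living cells.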

[3] = five TDM-administered mice, day 5

Substance	Cy3 MFI on neutrophils compared with monocytes and lymphocytes [1]	Dose dependence of binding to neutrophils, monocytes and lymphocytes [1]	Targeting of lymphocytes and other (antibody-negative) cells in the lung [2]	Lung histology (H&E) (C57BL/6 mouse lung; 100 µg TDM i.v., day 5, versus vehicle emulsion)	Change in lung frequency of CD3+ lymphocytes (C57BL/6 mouse lung; 100 µg TDM i.v., day 5, flow cytometry)	Frequency increase of lung neutrophils compared to vehicle-injected mice (C57BL/6 mouse lung; 100 µg TDM i.v., day 5, flow cytometry, data not shown)	Percentage of alveolar macrophages relative to all living lung cells (C57BL/6 mouse lung; [3])	Percentage of immature macrophages/monocytes relative to all living lung cells (C57BL/6 mouse lung; [3])	Percentage of lymphocytes relative to all living lung cells (C57BL/6 mouse lung; [3])	Percentage of macrophages/dendritic cells relative to all living lung cells (C57BL/6 mouse lung; [3])	Percentage of neutrophils relative to all living lung cells (C57BL/6 mouse lung; [3])
cFLFLFK-PEG12-Cy3	significantly higher	Dose-dependent binding was observed on all cell types	not targeted	–	–	–	–	–	–	–	–
trehalose dimycolate [TDM]	–	–	–	patchy regions of granulomatous inflammation were observed	unchanged	9.1% ± 6.4%	6.3% ± 1.7%	20.1% ± 3.1%	10.7% ± 2.5%	17.7% ± 7.7%	9.2% ± 3.7%
